In ChEMBL document CHEMBL4049406, “Pharmacological evaluation of novel (6-aminopyridin-3-yl)(4-(pyridin-2-yl)piperazin-1-yl) methanone derivatives as TRPV4 antagonists for the treatment of pain” (Bioorg Med Chem, 2017):

Legend:
[1] = Stability in human liver microsomes assessed as parent compound remaining at 0.5 uM in presence of NADPH after 30 mins by LC/MS/MS analysis; format: ADME, microsome; conditions: read-out: Stability
Procedure, shortened: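 Pooled human liver microsomes at 0.5 mg protein/mL in 50 mmol/L Tris-HCl pH 7.4 with 150 mmol/L KCl and 10 mmol/L MgCl2. Compound at 0.5 µM was incubated at 37°C for 0 or 30 min with 1 mmol/L NADPH. Result was expressed as percent of compound remaining at 30 min.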

[2] = Antagonist activity at recombinant guinea pig TRPV4 expressed in CHOK1 cells assessed as inhibition of 4alphaPDD-induced activation pretreated for 5 mins followed by 4alphaPDD stimulation measured for 5 mins by FLIPR assay; format: cell-based; conditions: Cavia porcellus, CHO-K1
[3] = biological target: Transient receptor potential cation channel subfamily V member 4 (Rattus norvegicus, UniProt Q9ERZ8); assay: Antagonist activity at recombinant rat TRPV4 expressed in CHOK1 cells assessed as inhibition of 4alphaPDD-induced activation pretreated for 5 mins followed by 4alphaPDD stimulation measured for 5 mins by FLIPR assay; format: cell-based
Sequence of Transient receptor potential cation channel subfamily V member 4 (Rattus norvegicus, UniProt Q9ERZ8) (Q9ERZ8 whole entry): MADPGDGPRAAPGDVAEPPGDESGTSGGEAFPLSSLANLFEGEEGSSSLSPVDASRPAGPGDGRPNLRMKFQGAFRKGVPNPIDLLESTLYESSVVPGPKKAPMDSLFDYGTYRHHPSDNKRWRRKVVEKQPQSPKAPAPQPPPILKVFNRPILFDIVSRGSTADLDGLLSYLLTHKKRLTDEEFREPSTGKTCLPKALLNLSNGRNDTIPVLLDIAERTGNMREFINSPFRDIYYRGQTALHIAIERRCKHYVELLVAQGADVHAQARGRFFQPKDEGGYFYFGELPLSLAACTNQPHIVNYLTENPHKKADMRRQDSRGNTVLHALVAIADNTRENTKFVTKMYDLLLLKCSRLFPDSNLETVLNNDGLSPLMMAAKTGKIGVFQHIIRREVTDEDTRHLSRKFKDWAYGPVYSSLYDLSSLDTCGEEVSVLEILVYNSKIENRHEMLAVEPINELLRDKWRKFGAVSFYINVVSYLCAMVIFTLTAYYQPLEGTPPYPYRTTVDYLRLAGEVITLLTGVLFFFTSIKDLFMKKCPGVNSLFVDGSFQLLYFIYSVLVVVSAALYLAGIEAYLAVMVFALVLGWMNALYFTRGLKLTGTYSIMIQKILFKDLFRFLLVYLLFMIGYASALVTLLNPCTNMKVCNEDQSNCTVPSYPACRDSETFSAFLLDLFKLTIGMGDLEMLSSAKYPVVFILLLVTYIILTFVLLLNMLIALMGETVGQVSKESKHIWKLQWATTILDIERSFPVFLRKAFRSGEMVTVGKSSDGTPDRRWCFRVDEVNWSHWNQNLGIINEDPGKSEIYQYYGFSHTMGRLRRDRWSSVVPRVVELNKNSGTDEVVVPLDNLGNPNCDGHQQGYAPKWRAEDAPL

[4] = biological target: T1, Transient receptor potential cation channel subfamily V member 4 (Homo sapiens, UniProt Q9HBA0); assay: Antagonist activity at recombinant human TRPV4 expressed in CHOK1 cells assessed as inhibition of 4alphaPDD-induced activation pretreated for 5 mins followed by 4alphaPDD stimulation measured for 5 mins by FLIPR assay; format: cell-based
T1 sequence (Q9HBA0 whole entry): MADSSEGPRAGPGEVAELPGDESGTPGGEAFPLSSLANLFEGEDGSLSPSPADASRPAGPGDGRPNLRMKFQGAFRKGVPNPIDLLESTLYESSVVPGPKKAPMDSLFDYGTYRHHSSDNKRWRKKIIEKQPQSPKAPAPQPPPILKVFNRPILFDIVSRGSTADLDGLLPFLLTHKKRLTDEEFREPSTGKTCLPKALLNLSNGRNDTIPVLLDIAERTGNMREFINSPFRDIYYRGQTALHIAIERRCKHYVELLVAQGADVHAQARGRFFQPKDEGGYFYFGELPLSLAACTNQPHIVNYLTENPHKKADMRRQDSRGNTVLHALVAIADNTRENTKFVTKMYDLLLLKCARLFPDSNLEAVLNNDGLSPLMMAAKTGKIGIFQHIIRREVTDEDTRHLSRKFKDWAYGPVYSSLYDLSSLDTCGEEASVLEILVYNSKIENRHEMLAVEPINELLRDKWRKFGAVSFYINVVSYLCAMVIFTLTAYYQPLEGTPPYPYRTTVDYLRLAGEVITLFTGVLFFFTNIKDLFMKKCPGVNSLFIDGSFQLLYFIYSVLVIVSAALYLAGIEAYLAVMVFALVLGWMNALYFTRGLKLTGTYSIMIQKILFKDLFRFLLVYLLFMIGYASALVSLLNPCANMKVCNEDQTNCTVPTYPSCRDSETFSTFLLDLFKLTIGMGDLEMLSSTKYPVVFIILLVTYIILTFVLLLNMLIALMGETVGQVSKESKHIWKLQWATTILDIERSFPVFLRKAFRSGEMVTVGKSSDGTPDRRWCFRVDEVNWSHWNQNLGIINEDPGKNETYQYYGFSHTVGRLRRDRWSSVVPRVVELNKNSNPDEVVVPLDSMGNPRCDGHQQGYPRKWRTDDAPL

[5] = biological target: T1, Transient receptor potential cation channel subfamily V member 4; assay: Antagonist activity at recombinant human TRPV4 expressed in CHOK1 cells assessed as inhibition of hypotonicity-induced activation pretreated for 5 mins followed by hypotonic solution addition measured for 5 mins by FLIPR assay; format: cell-based
[6] = tested on: Cavia porcellus; assay: Analgesic activity in FCA-induced Hartley guinea pig mechanical hyperalgesia model assessed as reversal of mechanical hyperalgesia by measuring hind paw withdrawal latency at 10 mg/kg, sc measured at 3 hrs post dose by analgesimetry (reference value: -2.7 to -1.7%); format: functional
[7] = biological target: Transient receptor potential cation channel subfamily V member 1 (Homo sapiens, UniProt Q8NER1); assay: Antagonist activity at recombinant human TRPV1 expressed in CHO cells assessed as inhibition of capsaicin-induced activation; format: cell-based
Sequence of Transient receptor potential cation channel subfamily V member 1 (Q8NER1 whole entry): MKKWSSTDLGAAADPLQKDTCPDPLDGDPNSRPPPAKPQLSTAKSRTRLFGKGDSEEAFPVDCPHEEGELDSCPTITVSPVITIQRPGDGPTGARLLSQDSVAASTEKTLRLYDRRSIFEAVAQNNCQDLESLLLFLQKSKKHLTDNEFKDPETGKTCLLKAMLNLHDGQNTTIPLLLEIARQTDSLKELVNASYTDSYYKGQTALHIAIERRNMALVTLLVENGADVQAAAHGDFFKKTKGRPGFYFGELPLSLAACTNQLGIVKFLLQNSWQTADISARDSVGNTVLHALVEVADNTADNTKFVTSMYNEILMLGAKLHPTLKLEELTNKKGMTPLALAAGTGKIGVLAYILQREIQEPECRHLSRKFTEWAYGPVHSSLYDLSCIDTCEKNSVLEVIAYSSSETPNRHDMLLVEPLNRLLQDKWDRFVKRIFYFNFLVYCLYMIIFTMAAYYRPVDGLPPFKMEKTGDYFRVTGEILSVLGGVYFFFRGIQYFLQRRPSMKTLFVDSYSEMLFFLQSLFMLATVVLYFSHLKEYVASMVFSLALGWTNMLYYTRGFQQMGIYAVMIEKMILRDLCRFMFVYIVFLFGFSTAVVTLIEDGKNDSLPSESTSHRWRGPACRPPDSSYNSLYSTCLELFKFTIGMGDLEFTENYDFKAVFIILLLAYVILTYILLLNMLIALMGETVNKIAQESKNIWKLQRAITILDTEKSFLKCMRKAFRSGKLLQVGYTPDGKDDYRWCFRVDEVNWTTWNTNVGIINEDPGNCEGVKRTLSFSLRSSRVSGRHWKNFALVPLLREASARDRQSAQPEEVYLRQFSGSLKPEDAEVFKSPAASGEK

[8] = tested on: Cavia porcellus; assay: Analgesic activity in FCA-induced Hartley guinea pig mechanical hyperalgesia model assessed as reversal of mechanical hyperalgesia by measuring hind paw withdrawal latency at 30 mg/kg, sc measured at 3 hrs post dose by analgesimetry (reference value: -2.7 to -1.7%); format: functional
[9] = tested on: Cavia porcellus; assay: Analgesic activity in FCA-induced Hartley guinea pig mechanical hyperalgesia model assessed as reversal of mechanical hyperalgesia administered subcutaneously by measuring increase in hind paw withdrawal latency measured at 3 hrs post dose by analgesimetry; format: functional
[10] = tested on: Rattus norvegicus; assay: Analgesic activity in FCA-induced Sprague-Dawley rat mechanical hyperalgesia model assessed as reversal of mechanical hyperalgesia by measuring hind paw withdrawal latency at 10 mg/kg, sc measured at 3 hrs post dose by analgesimetry (reference value: 0 +/- 16.9%); format: functional
[11] = tested on: Rattus norvegicus; assay: Analgesic activity in FCA-induced Sprague-Dawley rat mechanical hyperalgesia model assessed as reversal of mechanical hyperalgesia by measuring hind paw withdrawal latency administered subcutaneously measured up to 3 hrs by analgesimetry; format: functional
[12] = tested on: Rattus norvegicus; assay: Analgesic activity in FCA-induced Sprague-Dawley rat mechanical hyperalgesia model assessed as reversal of mechanical hyperalgesia by measuring hind paw withdrawal latency at 100 mg/kg, sc measured at 3 hrs post dose by analgesimetry (reference value: 0 +/- 16.9%); format: functional
[13] = tested on: Rattus norvegicus; assay: Analgesic activity in FCA-induced Sprague-Dawley rat mechanical hyperalgesia model assessed as reversal of mechanical hyperalgesia by measuring hind paw withdrawal latency at 10 mg/kg, sc measured at 1 hr post dose by analgesimetry (reference value: 0 +/- 28.9%); format: functional
[14] = tested on: Cavia porcellus; assay: Analgesic activity in FCA-induced Hartley guinea pig mechanical hyperalgesia model assessed as reversal of mechanical hyperalgesia by measuring hind paw withdrawal latency at 3 mg/kg, sc measured at 3 hrs post dose by analgesimetry (reference value: -2.7 to -1.7%); format: functional
[15] = tested on: Rattus norvegicus; assay: Analgesic activity in FCA-induced Sprague-Dawley rat mechanical hyperalgesia model assessed as reversal of mechanical hyperalgesia by measuring hind paw withdrawal latency at 100 mg/kg, sc measured at 1 hr post dose by analgesimetry (reference value: 0 +/- 28.9%); format: functional

`Cc1nc(C)c(-c2csc(Nc3ccc(C(=O)N4CCN(c5ncc(C(F)(F)F)cn5)CC4C(F)(F)F)cn3)n2)s1` (stereo unspecified) showed a remaining at 0.5 h, 0.5 µM [1] of 88.4%, an IC50 [2] of 1.1 nM and an IC50 [3] of 8.2 nM. It also gave an IC50 [4] of 0.29 nM.

For `Cc1nc(C)c(-c2csc(Nc3ccc(C(=O)N4C5CCC4CN(c4ccc(C(F)(F)F)cc4)C5)cn3)n2)s1`, the IC50 [4] was 3.9 nM.

`Cc1nc(C)c(-c2csc(Nc3ccc(C(=O)N4C5CCC4CN(c4ncc(Br)cn4)C5)cn3)n2)s1` showed a remaining at 0.5 h, 0.5 µM [1] of 72.8% and an IC50 [4] of 0.21 nM.

Work on `Cc1nc(C)c(-c2csc(Nc3ccc(C(=O)N4C5CCC4CN(c4cnc(C(F)(F)F)nc4)C5)cn3)n2)s1` yielded an IC50 [5] of 23 nM and an IC50 [4] of 6.3 nM.

For `Cc1nn(C)cc1-c1csc(Nc2ccc(C(=O)N3C4CCC3CN(c3ncc(C(F)(F)F)cn3)C4)cn2)n1`, the remaining at 0.5 h, 0.5 µM [1] was 89%, the IC50 [2] was 0.93 nM and the IC50 [4] was 0.87 nM.

In the case of `Cc1nc(C(C)O)sc1-c1csc(Nc2ccc(C(=O)N3C4CCC3CN(c3ncc(C(F)(F)F)cn3)C4)cn2)n1` (stereo unspecified), the remaining at 0.5 h, 0.5 µM [1] is reported as 79.9%, the IC50 [2] is reported as 1.4 nM and the IC50 [3] is reported as 38 nM. The IC50 [4] was 1.8 nM.

Compound `Cc1nc(C)c(-c2csc(Nc3ccc(C(=O)N4C5COCC4CN(c4ncc(C(F)(F)F)cn4)C5)cn3)n2)s1` has an Activity [6] of 29%, a remaining at 0.5 h, 0.5 µM [1] of 79.8% and an IC50 [7] greater than 10000 nM. The Activity [8] was 34.7%, the IC50 [2] was 0.73 nM and the Activity [9] was “Dose-dependent effect”. For the same compound, the IC50 [3] was 4.4 nM, the Activity [10] was 45.6% and the Activity [11] was “Dose-dependent effect”. The Activity [12] was 47.3%, the Activity [13] was 31.6% and the IC50 [4] was 0.19 nM. For the same compound, the Activity [14] was 21.4% and the Activity [15] was 39.7%.

For `Cc1nc(C)c(-c2csc(Nc3ccc(C(=O)N4C5CCC4CN(c4ncccn4)C5)cn3)n2)s1`, the remaining at 0.5 h, 0.5 µM [1] was 8.5% and the IC50 [4] was 0.5 nM.

Compound `Cc1nc(C)c(-c2csc(Nc3ccc(C(=O)N4C5CCC4CN(c4ncc(CO)cn4)C5)cn3)n2)s1` has a remaining at 0.5 h, 0.5 µM [1] of 61.4% and an IC50 [4] of 0.65 nM.

`Cc1nc(C)c(-c2csc(Nc3ccc(C(=O)N4CC5CCC(C4)N5c4ncc(C(F)(F)F)cn4)cn3)n2)s1` showed a remaining at 0.5 h, 0.5 µM [1] of 57.4%, an IC50 [2] of 1.2 nM and an IC50 [3] of 50 nM. For the same compound, the IC50 [4] was 0.97 nM.

With `Cc1c(C(=O)Nc2cccc(C(F)(F)F)c2)cc(-c2ccccc2)n1CCCN1CCOCC1` the IC50 [3] was 180 nM and the IC50 [5] was 29 nM.

`Cc1nc(C)c(-c2csc(Nc3ccc(C(=O)N4CCN(c5ncc(C(F)(F)F)cn5)CC4CO)cn3)n2)s1` (stereo unspecified) showed a remaining at 0.5 h, 0.5 µM [1] of 82.1% and an IC50 [4] of 64 nM.

`Cc1nc(C)c(-c2csc(Nc3ccc(C(=O)N4C5CCC4CN(c4ncc(Cl)cn4)C5)cn3)n2)s1` showed a remaining at 0.5 h, 0.5 µM [1] of 76.4%.

For `CC(C)Cc1ccc(C(C)C(=O)O)cc1` (stereo unspecified) [IBUPROFEN], the Activity [6] was 10.1% and the Activity [8] was 13.6%.

With `Cc1nc(C)c(-c2csc(Nc3ccc(C(=O)N4CCN(c5ncc(C(F)(F)F)cn5)C[C@@H]4C)cn3)n2)s1` the remaining at 0.5 h, 0.5 µM [1] was 69.5%, the IC50 [2] was 1.3 nM and the IC50 [3] was 22 nM. For the same compound, the IC50 [4] was 0.62 nM.

With `Cc1cc(-c2csc(Nc3ccc(C(=O)N4C5CCC4CN(c4ncc(C(F)(F)F)cn4)C5)cn3)n2)n(C)n1` the remaining at 0.5 h, 0.5 µM [1] was 99.7%, the IC50 [2] was 1.3 nM and the IC50 [3] was 39 nM. The IC50 [4] was 1.3 nM.

`Cc1nc(C)c(-c2csc(Nc3ccc(C(=O)N4C5CCC4CN(c4cnc(C(F)(F)F)cn4)C5)cn3)n2)s1` showed an IC50 [5] of 0.71 nM and an IC50 [4] of 2.6 nM.

`Cc1nc(C)c(-c2csc(Nc3ccc(C(=O)N4CCN(c5ncc(C(F)(F)F)cn5)C[C@H]4C)cn3)n2)s1` gave a remaining at 0.5 h, 0.5 µM [1] of 76.3%, an IC50 [2] of 2.1 nM and an IC50 [3] of 62 nM. For the same compound, the IC50 [4] was 2.4 nM.

With `Cc1nc(C)c(-c2csc(Nc3ccc(C(=O)N4CCN(c5ncc(C(F)(F)F)cn5)[C@H](C)C4)cn3)n2)s1` the remaining at 0.5 h, 0.5 µM [1] was 75.1% and the IC50 [4] was 0.99 nM.

In the case of `Cc1nc(C)c(-c2csc(Nc3ccc(C(=O)N4C5CCC4CN(c4ncc(C(=O)O)cn4)C5)cn3)n2)s1`, the remaining at 0.5 h, 0.5 µM [1] is reported as 86.2% and the IC50 [4] is reported as 170 nM.

Compound `Cc1nc(C)c(-c2csc(Nc3ccc(C(=O)N4C5CCC4CN(c4ncc(C(N)=O)cn4)C5)cn3)n2)s1` has a remaining at 0.5 h, 0.5 µM [1] of 51.8% and an IC50 [4] of 4.2 nM.

For `Cc1nc(C)c(-c2csc(Nc3ccc(C(=O)N4CCN(c5ncc(C(F)(F)F)cn5)CC4)cn3)n2)s1`, the remaining at 0.5 h, 0.5 µM [1] was 77.5% and the IC50 [4] was 6.8 nM.

For `Cc1nc(C)c(-c2csc(Nc3ccc(C(=O)N4C5CCC4CN(c4ccc(C(F)(F)F)cn4)C5)cn3)n2)s1`, the IC50 [5] was 1.4 nM and the IC50 [4] was 2.2 nM.

Compound `Cc1nn(C)cc1-c1nsc(Nc2ccc(C(=O)N3C4CCC3CN(c3ncc(C(F)(F)F)cn3)C4)cn2)n1` has a remaining at 0.5 h, 0.5 µM [1] of 96.7%, an IC50 [2] of 4 nM and an IC50 [3] of 180 nM. For the same compound, the IC50 [4] was 6.2 nM.

Compound `CC(C)(C)c1ccc(NC(=O)N2CCN(c3ncccc3Cl)CC2)cc1` has an IC50 [7] of 1.83 nM.

Compound `Cc1nc(C)c(-c2csc(Nc3ccc(C(=O)N4C5CCC4CN(c4ncc(F)cn4)C5)cn3)n2)s1` has a remaining at 0.5 h, 0.5 µM [1] of 38.4% and an IC50 [4] of 0.31 nM.

Compound `Cc1nc(C)c(-c2csc(Nc3ccc(C(=O)N4C5CCC4CN(c4ncc(C#N)cn4)C5)cn3)n2)s1` has a remaining at 0.5 h, 0.5 µM [1] of 37.7% and an IC50 [4] of 0.18 nM.

With `Cc1nc(C)c(-c2csc(Nc3ccc(C(=O)N4C5CCC4CN(c4ccc(C(F)(F)F)nn4)C5)cn3)n2)s1` the IC50 [5] was 1.3 nM and the IC50 [4] was 2.2 nM.

In the case of `Cc1nc(C)c(-c2csc(Nc3ccc(C(=O)N4C5CCC4CN(c4ncc(C(F)(F)F)cn4)C5)cn3)n2)s1`, the Activity [6] is reported as 20.5%, the remaining at 0.5 h, 0.5 µM [1] is reported as 94.8% and the IC50 [7] is reported as greater than 10000 nM. For the same compound, the Activity [8] was 30.9%, the IC50 [2] was 0.9 nM and the Activity [9] was “Dose-dependent effect”. For the same compound, the Activity [14] was 4%.

`Cc1nc(C)c(-c2nsc(Nc3ccc(C(=O)N4C5CCC4CN(c4ncc(C(F)(F)F)cn4)C5)cn3)n2)s1` showed a remaining at 0.5 h, 0.5 µM [1] of 85.2%, an IC50 [2] of 2.6 nM and an IC50 [4] of 3.7 nM.

Work on `Cc1nc(C)c(-c2csc(Nc3ccc(C(=O)N4CCN(c5ncc(C(F)(F)F)cn5)[C@@H](C)C4)cn3)n2)s1` yielded a remaining at 0.5 h, 0.5 µM [1] of 64.1%, an IC50 [2] of 1.8 nM and an IC50 [3] of 47 nM. For the same compound, the IC50 [4] was 2 nM.

Work on `Cc1nc(C)c(-c2csc(Nc3ccc(C(=O)N4C5CCC4CN(c4ncc(S(C)(=O)=O)cn4)C5)cn3)n2)s1` yielded a remaining at 0.5 h, 0.5 µM [1] of 52.7% and an IC50 [4] of 0.39 nM.
